This is an account of results in ChEMBL document CHEMBL1141705, “Optimization of a series of multi-isoform PI3 kinase inhibitors” (Bioorg Med Chem Lett, 2008).

Data set [1] in a line: Distribution coefficient, log D of the compound. Format: physicochemical. The note with it: octanol/water. The essentials: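 logD was determined experimentally at pH 7.4.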
The nature of data set [2]: Cmax in Han/Wistar rat at 3 mg/kg, po. It counts as ADME, organism-based. The arrangement: dose 3 mg/kg, route oral. The note with it: in vivo. The essentials: (§1)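 Han-Wistar rats received a single oral dose of 3 mg/kg. Plasma Cmax is reported in ng/mL and AUC in ng h/mL.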
Data set [3] can be described thus: AUC in Han/Wistar rat at 3 mg/kg, po. It counts as ADME, organism-based. The note with it: plasma. Also on record: dose 3 mg/kg, route oral. In a few lines:
as §1

As to `Cc1ccc(-c2ccc3c(c2)N(c2nc4c(s2)C(=O)NC(C)(C)C4)CCO3)nn1`, the logD in data set [1] was determined as 2.32. In the case of `COC[C@H](O)Cn1cc(-c2ccc3c(c2)N(c2nc4c(s2)C(=O)NC(C)(C)C4)CCO3)cn1`, the highest level in data set [2] (Cmax) was 187 ng/mL. In data set [3], this compound yielded an AUC of 807 ng·h/mL. In data set [1], `Cc1ccc(Nc2ccc3c(c2)N(c2nc4c(s2)C(=O)NC(C)(C)C4)CCO3)nn1` came in with a logD of 2.39. Moreover, the Cmax in data set [2] was found to be 105 ng/mL. In data set [3], this compound returned an AUC of 345 ng·h/mL. Compound `CC1(C)Cc2nc(N3CCOc4ccc(Nc5ccc(N6CCNCC6)nn5)cc43)sc2C(=O)N1` yielded a logD in data set [1] of 0.6.

Compound `CN1CCN(c2ccc(Nc3ccc4c(c3)N(c3nc5c(s3)C(=O)NC(C)(C)C5)CCO4)nn2)CC1` displayed a logD in data set [1] of 1.76. In data set [1], `Cc1cc(C)c(Nc2ccc3c(c2)N(c2nc4c(s2)C(=O)NC(C)(C)C4)CCO3)nn1` registered a logD of 1.97. In turn, `CCn1nc(C)c(-c2ccc3c(c2)N(c2nc4c(s2)C(=O)NC(C)(C)C4)CCO3)c1C` came in with a logD in data set [1] of 3.57. In data set [2], this compound gave a Cmax of 139 ng/mL. Also, in data set [3], the AUC came out at 591 ng·h/mL. The like results for `COCC(O)Cn1cc(-c2ccc3c(c2)N(c2nc4c(s2)C(=O)NC(C)(C)C4)CCO3)cn1` (stereo unspecified) were, in that order, 2.19, 159 ng/mL and 495 ng·h/mL. In the case of `CC1(C)Cc2nc(N3CCOc4ccc(-c5cnn(Cc6cccnc6)c5)cc43)sc2C(=O)N1`, the logD in data set [1] was determined as 2.94.

Regarding `Cc1nn(C)cc1-c1ccc2c(c1)N(c1nc3c(s1)C(=O)NC(C)(C)C3)CCO2`, the logD in data set [1] amounted to 3. In data set [1], `CC1(C)Cc2nc(N3CCOc4ccc(Nc5ccc(-c6ccccc6)nn5)cc43)sc2C(=O)N1` yielded a logD of 3.72. As for `CC1(C)Cc2nc(N3CCOc4ccc(-c5ccc(N6CCNCC6)nn5)cc43)sc2C(=O)N1`, the logD in data set [1] turned out to be 2.45. On to `CC1(C)Cc2nc(N3CCOc4ccc(-c5cnn(CCN)c5)cc43)sc2C(=O)N1`, for which the logD in data set [1] was 1.16. `Cn1ncc(-c2ccc3c(c2)N(c2nc4c(s2)C(=O)NC(C)(C)C4)CCO3)c1N` yielded a logD in data set [1] of 1.98. As for `Cc1n[nH]c(C)c1-c1ccc2c(c1)N(c1nc3c(s1)C(=O)NC(C)(C)C3)CCO2`, the logD in data set [1] came to 3.04. As for `CC(C)(O)Cn1cc(-c2ccc3c(c2)N(c2nc4c(s2)C(=O)NC(C)(C)C4)CCO3)cn1`, in data set [1], the pH-dependent lipophilicity (logD) worked out at 2.74. Besides, the Cmax in data set [2] amounted to 195 ng/mL. Besides, the AUC in data set [3] came to 1000 ng·h/mL. For the compound `CN1CCN(c2ccc(-c3ccc4c(c3)N(c3nc5c(s3)C(=O)NC(C)(C)C5)CCO4)nn2)CC1`, the logD in data set [1] was 1.75. With `Cc1nn(CC(C)(C)O)c(C)c1-c1ccc2c(c1)N(c1nc3c(s1)C(=O)NC(C)(C)C3)CCO2`, the logD in data set [1] is 2.3. In turn, `CN(C)c1ccc(-c2ccc3c(c2)N(c2nc4c(s2)C(=O)NC(C)(C)C4)CCO3)nn1` registered a logD in data set [1] of 2.61. For `COc1ccc(-c2ccc3c(c2)N(c2nc4c(s2)C(=O)NC(C)(C)C4)CCO3)nn1`, the logD in data set [1] came to 0.22. In the case of `CC1(C)Cc2nc(N3CCOc4ccc(-c5cn[nH]c5)cc43)sc2C(=O)N1`, in data set [1], the logD was determined as 2.68. In data set [1], `Cn1cc(-c2ccc3c(c2)N(c2nc4c(s2)C(=O)NC(C)(C)C4)CCO3)cn1` registered a logD of 2.63.

Turning to `CCn1cc(-c2ccc3c(c2)N(c2nc4c(s2)C(=O)NC(C)(C)C4)CCO3)cn1`, the logD in data set [1] was 2.73. On to `CC1(C)Cc2nc(N3CCOc4ccc(-c5cnn(Cc6ccccc6)c5)cc43)sc2C(=O)N1`, for which the log distribution coefficient (logD) in data set [1] came out at 3.91. Also, the Cmax in data set [2] worked out at 103 ng/mL. For the same compound, the AUC in data set [3] turned out to be 455 ng·h/mL. In data set [1], `COc1ccc(Nc2ccc3c(c2)N(c2nc4c(s2)C(=O)NC(C)(C)C4)CCO3)nn1` displayed a logD of 2.74. In turn, `CC1(C)Cc2nc(N3CCOc4ccc(-c5ccc(N)nn5)cc43)sc2C(=O)N1` yielded a logD in data set [1] of 1.94. For the same compound, the Cmax in data set [2] is 14 ng/mL. The compound also displayed an AUC in data set [3] of 78 ng·h/mL.

Take `Cc1nn(C)c(C)c1-c1ccc2c(c1)N(c1nc3c(s1)C(=O)NC(C)(C)C3)CCO2`: the logD in data set [1] stood at 3.23. Regarding `Cc1nn(CCCN)cc1-c1ccc2c(c1)N(c1nc3c(s1)C(=O)NC(C)(C)C3)CCO2`, the logD in data set [1] is 0.38.
